ChEMBL document CHEMBL1144497 (Bioorg Med Chem, 2007)
pIC50: −log10 of the molar value. ≈ marks a conversion by molar mass, not a printed value.

How the values were obtained:
[1] = Solubility in sodium phosphate buffer at pH 7.4; format: physicochemical
[2] = Solubility in oil; format: physicochemical
Liver carboxylesterase 1 = target: T1, Liver carboxylesterase 1 (Homo sapiens, UniProt P23141); assay: Activity of human recombinant carboxylesterase 1 assessed as AUDA hydrolysis; design: scale not given: the % may be the effect or the level left
T1 sequence (P23141 whole entry): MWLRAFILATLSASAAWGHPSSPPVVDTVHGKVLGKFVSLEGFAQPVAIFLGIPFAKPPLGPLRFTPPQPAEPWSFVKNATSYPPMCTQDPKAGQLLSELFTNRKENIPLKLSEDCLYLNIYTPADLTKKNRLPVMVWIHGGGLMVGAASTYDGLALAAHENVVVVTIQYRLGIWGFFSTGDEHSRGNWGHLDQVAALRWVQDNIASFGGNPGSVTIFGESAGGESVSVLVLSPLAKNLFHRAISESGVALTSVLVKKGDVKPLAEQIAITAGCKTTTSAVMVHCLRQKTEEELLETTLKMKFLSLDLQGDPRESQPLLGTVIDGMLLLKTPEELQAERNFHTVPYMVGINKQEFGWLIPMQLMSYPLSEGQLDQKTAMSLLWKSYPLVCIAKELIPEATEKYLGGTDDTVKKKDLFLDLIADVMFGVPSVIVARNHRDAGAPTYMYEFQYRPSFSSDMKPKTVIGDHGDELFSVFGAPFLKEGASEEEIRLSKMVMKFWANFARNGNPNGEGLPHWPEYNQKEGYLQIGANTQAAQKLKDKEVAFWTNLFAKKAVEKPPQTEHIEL

Cocaine esterase = target: T2, Cocaine esterase (Homo sapiens, UniProt O00748); assay: Activity of human recombinant carboxylesterase 2 assessed as AUDA hydrolysis; design: concentration or dose not given beside the values
T2 sequence (O00748 whole entry): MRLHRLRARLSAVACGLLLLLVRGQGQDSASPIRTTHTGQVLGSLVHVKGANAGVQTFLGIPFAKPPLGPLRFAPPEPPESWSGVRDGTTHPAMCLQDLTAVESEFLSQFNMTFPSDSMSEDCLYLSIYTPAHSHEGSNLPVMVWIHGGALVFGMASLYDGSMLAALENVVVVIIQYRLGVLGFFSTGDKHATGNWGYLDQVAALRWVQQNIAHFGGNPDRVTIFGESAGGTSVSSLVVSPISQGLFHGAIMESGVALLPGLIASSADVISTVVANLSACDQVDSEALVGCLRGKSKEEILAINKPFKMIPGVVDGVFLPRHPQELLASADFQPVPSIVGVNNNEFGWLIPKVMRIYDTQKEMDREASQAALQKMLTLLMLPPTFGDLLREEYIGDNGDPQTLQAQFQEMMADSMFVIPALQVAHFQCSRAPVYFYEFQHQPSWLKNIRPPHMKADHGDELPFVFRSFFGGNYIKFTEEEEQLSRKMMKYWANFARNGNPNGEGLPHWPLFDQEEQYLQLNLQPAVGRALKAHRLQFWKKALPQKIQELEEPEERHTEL
Outline: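 Ester (100 μM) was incubated with purified baculovirus-expressed human carboxylesterase (hCE-1 or hCE-2, 5 μg; 333 nM) in 0.1 M sodium phosphate pH 7.4 at 37°C. Sampling was at 0, 30 and 60 min, with 60 min reported. Percent free acid (AUDA) formed was measured by LC-MS/MS. Values are averages of three separate measurements.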

Mus musculus [3] = assay: Cmax in Swiss Webster mouse at 5 mg/kg, po; format: ADME, organism-based; design: dose 5 mg/kg, route oral; details: in vivo
Outline: (§1)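 Male Swiss Webster mice, 7 weeks old, dosed by oral gavage at 5 mg/kg in olive oil. AUDA was measured in blood by LC-MS/MS. Cmax, AUC to terminal time and T1/2 were calculated from AUDA blood concentrations.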

Mus musculus [4] = assay: AUC in Swiss Webster mouse at 5 mg/kg, po; format: ADME, organism-based, Plasma; design: dose 5 mg/kg, route oral; details: in vivo; outline: as §1
Mus musculus [5] = assay: Half life in Swiss Webster mouse at 5 mg/kg, po; format: ADME, organism-based; design: dose 5 mg/kg, route oral; details: in vivo
[6] = target: T3, Bifunctional epoxide hydrolase 2 (Homo sapiens, UniProt P34913); assay: Inhibition of human soluble epoxide hydrolase by fluorescent based assay
T3 sequence (P34913 whole entry): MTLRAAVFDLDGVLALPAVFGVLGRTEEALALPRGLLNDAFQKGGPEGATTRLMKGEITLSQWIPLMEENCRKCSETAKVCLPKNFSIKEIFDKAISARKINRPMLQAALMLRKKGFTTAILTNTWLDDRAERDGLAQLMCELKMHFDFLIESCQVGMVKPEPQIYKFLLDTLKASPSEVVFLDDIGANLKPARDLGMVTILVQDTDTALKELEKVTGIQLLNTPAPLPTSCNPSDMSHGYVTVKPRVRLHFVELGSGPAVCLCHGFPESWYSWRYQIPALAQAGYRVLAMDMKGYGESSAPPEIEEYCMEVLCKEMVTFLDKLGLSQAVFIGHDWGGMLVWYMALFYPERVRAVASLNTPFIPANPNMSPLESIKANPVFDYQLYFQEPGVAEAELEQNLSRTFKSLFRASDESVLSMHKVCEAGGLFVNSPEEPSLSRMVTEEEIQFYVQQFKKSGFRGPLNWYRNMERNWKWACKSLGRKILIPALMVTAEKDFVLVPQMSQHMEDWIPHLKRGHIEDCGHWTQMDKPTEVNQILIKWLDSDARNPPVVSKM

[7] = target: T4, Bifunctional epoxide hydrolase 2 (Mus musculus, UniProt P34914); assay: Inhibition of mouse soluble epoxide hydrolase by spectrometric based assay
T4 sequence (P34914 whole entry): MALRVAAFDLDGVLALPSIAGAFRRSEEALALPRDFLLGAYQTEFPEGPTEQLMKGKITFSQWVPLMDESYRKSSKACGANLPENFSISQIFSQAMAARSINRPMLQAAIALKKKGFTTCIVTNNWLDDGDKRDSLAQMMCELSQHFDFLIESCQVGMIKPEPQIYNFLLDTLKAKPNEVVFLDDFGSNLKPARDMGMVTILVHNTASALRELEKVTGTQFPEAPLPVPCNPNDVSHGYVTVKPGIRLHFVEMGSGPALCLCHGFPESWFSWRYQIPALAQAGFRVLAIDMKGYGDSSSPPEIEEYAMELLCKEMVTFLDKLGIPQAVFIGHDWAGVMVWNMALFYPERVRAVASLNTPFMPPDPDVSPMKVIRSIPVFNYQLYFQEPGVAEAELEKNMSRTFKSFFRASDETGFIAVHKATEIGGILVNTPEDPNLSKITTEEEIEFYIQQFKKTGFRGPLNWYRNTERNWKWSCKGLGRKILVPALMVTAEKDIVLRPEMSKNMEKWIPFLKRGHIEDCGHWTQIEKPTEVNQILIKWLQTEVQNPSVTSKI

[8] = target: T3, Bifunctional epoxide hydrolase 2; assay: Inhibition of human soluble epoxide hydrolase by spectrometric based assay

Structure (SMILES)	solubility [1] [µg/mL]	solubility [2] [µg/mL]	Activity (Liver carboxylesterase 1) [%]	Activity (Cocaine esterase) [%]	Cmax (Mus musculus [3]) [ng/mL]	AUC (Mus musculus [4]) [ng·h/mL]	t1/2 (Mus musculus [5]) [h]	pIC50 [6]	pIC50 [7]	pIC50 [8]
CC(C)OC(=O)CCCCCCCCCCCNC(=O)NC12CC3CC(CC(C3)C1)C2	7 (≈ 16.1 µM)	12000 (≈ 27600 µM)	72	39	29.6	84	1.9	8.96		
O=C(O)CCCCCCCCCCCNC(=O)NC12CC3CC(CC(C3)C1)C2	35 (≈ 89.2 µM)	5000 (≈ 12700 µM)	100	100	26.9	87	2.3			
CCCOC(=O)CCCCCCCCCCCNC(=O)NC12CC3CC(CC(C3)C1)C2								9.00		
O=C(NCCCCCCCCCCCC(=O)OCc1ccccc1)NC12CC3CC(CC(C3)C1)C2								8.70		
O=C(CCCCCCCCCCCNC(=O)NC12CC3CC(CC(C3)C1)C2)NCC(=O)N[C@H]1O[C@@H](CO)[C@H](O)[C@@H](O)[C@@H]1O								8.12	7.30	6.66
C#CCOC(=O)CCCCCCCCCCCNC(=O)NC12CC3CC(CC(C3)C1)C2								8.74		
CCOC(=O)CCCCCCCCCCCNC(=O)NC12CC3CC(CC(C3)C1)C2								8.80		
O=C(NCCCCCCCCCCCC(=O)OC12CC3CC(CC(C3)C1)C2)NC12CC3CC(CC(C3)C1)C2								8.82	7.30	6.64
CCCCCCCCC(NC(=O)CCCCCCCCCCCNC(=O)NC12CC3CC(CC(C3)C1)C2)C(=O)N[C@H]1O[C@@H](CO)[C@H](O)[C@@H](O)[C@@H]1O (stereo partly drawn)	38 (≈ 52.6 µM)	2000 (≈ 2770 µM)						8.12	7.30	7.00
CCCCOC(=O)CCCCCCCCCCCNC(=O)NC12CC3CC(CC(C3)C1)C2	5 (≈ 11.1 µM)	25000 (≈ 55700 µM)	41	39	39.5	96				
C=CCOC(=O)CCCCCCCCCCCNC(=O)NC12CC3CC(CC(C3)C1)C2								9.00		
CCC(C)OC(=O)CCCCCCCCCCCNC(=O)NC12CC3CC(CC(C3)C1)C2 (stereo not drawn)	5 (≈ 11.1 µM)	27000 (≈ 60200 µM)		26	13.1	47	3.8	9.15		
CC(C)COC(=O)CCCCCCCCCCCNC(=O)NC12CC3CC(CC(C3)C1)C2	1.7 (≈ 3.79 µM)	17000 (≈ 37900 µM)	55	33	42.9	110		8.92		
CS(=O)(=O)NC(=O)CCCCCCCCCCCNC(=O)NC12CC3CC(CC(C3)C1)C2	10 (≈ 21.3 µM)									
COC(=O)CCCCCCCCCCCNC(=O)NC12CC3CC(CC(C3)C1)C2								8.64		
